Converted amounts (≈) assume the structure as drawn.
Columns and labels:
Type in all cases: functional
Escherichia coli [1] = assay: Antimicrobial activity against TolC efflux-deficient Escherichia coli K-12 after 16 to 20 hrs by broth microdilution method
How it was run: (§1)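 CLSI broth microdilution. Log-phase cultures grown in cation-adjusted Mueller–Hinton broth and seeded at 1×10^5 CFU/mL. Plates incubated at 37 °C with shaking for 16–20 h. DMSO stocks of compound were diluted into medium to 1% DMSO final. Growth was read as OD600. MIC (μg/ml) is the lowest concentration with no apparent growth, averaged over at least 3 assays.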

Escherichia coli [2] = assay: Antimicrobial activity against efflux pump-positive Escherichia coli K-12 after 16 to 20 hrs by broth microdilution method; how it was run: as §1
Pseudomonas aeruginosa [3] = assay: Antimicrobial activity against efflux pump mexAB-oprM-deficient Pseudomonas aeruginosa PAO1 after 16 to 20 hrs by broth microdilution method; how it was run: as §1
Enterococcus faecalis [4] = assay: Antimicrobial activity vancomycin-resistant Enterococcus faecalis ATCC 51575 after 16 to 20 hrs by broth microdilution method
How it was run: (§2)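 CLSI broth microdilution. Log-phase cultures in cation-adjusted Mueller–Hinton broth were seeded at 1×10^5 CFU/mL and incubated at 37 °C with shaking for 16–20 h. Compounds were diluted from DMSO stocks to a final 1% DMSO. Growth was read as OD600, and MIC was taken as the lowest concentration with no apparent growth. At least 3 runs were done, and the average MIC is reported in μg/ml.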

Staphylococcus aureus [5] = assay: Antimicrobial activity against Staphylococcus aureus ATCC 25923 after 16 to 20 hrs by broth microdilution method; how it was run: as §2
Staphylococcus aureus [6] = assay: Antimicrobial activity methicillin-resistant against Staphylococcus aureus clinical isolate 1094 after 16 to 20 hrs by broth microdilution method
Enterococcus faecalis [7] = assay: Antimicrobial activity Enterococcus faecalis ATCC 29212 after 16 to 20 hrs by broth microdilution method; how it was run: as §1
Bacillus anthracis = assay: Antimicrobial activity against Bacillus anthracis Sterne after 16 to 20 hrs by broth microdilution method; how it was run: as §2
Pseudomonas aeruginosa [8] = assay: Antimicrobial activity against efflux pump-positive Pseudomonas aeruginosa PAO1 ATCC BAA-47 after 16 to 20 hrs by broth microdilution method; how it was run: as §1
Acinetobacter baumannii = assay: Antimicrobial activity against Acinetobacter baumannii ATCC 19606 after 16 to 20 hrs by broth microdilution method; how it was run: as §1
Klebsiella pneumoniae = assay: Antimicrobial activity against Klebsiella pneumoniae ATCC 13882 after 16 to 20 hrs by broth microdilution method; how it was run: as §1
Haemophilus influenzae = assay: Antimicrobial activity against Haemophilus influenzae ATCC 10211 after 16 to 20 hrs by broth microdilution method
How it was run: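 Broth microdilution per CLSI in Haemophilus Test Medium at 37 °C under 5% CO₂ for 16–20 h, seeded at 1×10^5 CFU/mL. Compound was added from DMSO stocks to 1% DMSO final. Growth was read as OD600. MIC (μg/ml) is the lowest concentration without apparent growth, averaged from at least 3 runs.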

With `c1cc2cc(CCCc3cc4ccc(C5=NCCCN5)cc4[nH]3)[nH]c2cc1C1=NCCCN1` the MIC (Escherichia coli [1]) was 1.25 µg/mL (≈ 2.85 µM), the MIC (Escherichia coli [2]) was 80 µg/mL (≈ 182 µM) and the MIC (Pseudomonas aeruginosa [3]) was over 80 µg/mL. The MIC (Enterococcus faecalis [4]) was 0.63 µg/mL (≈ 1.44 µM), the MIC (Staphylococcus aureus [5]) was 20 µg/mL (≈ 45.6 µM) and the MIC (Staphylococcus aureus [6]) was 20 µg/mL (≈ 45.6 µM). It also gave an MIC (Enterococcus faecalis [7]) of 80 µg/mL (≈ 182 µM), an MIC (Bacillus anthracis) of 20 µg/mL (≈ 45.6 µM) and an MIC (Pseudomonas aeruginosa [8]) of over 80 µg/mL. For the same compound, the MIC (Acinetobacter baumannii) was over 80 µg/mL.
`NCc1ccc2cc(-c3ccc(-c4cc5ccc(CN)cc5[nH]4)cc3)[nH]c2c1.O=C(O)C(F)(F)F` showed an MIC (Escherichia coli [1]) of 1.25 µg/mL, an MIC (Escherichia coli [2]) of 5 µg/mL and an MIC (Pseudomonas aeruginosa [3]) of 40 µg/mL. The MIC (Enterococcus faecalis [4]) was 1.25 µg/mL, the MIC (Staphylococcus aureus [5]) was 0.63 µg/mL and the MIC (Staphylococcus aureus [6]) was 1.25 µg/mL. For the same compound, the MIC (Enterococcus faecalis [7]) was 1.25 µg/mL, the MIC (Bacillus anthracis) was 1.25 µg/mL and the MIC (Pseudomonas aeruginosa [8]) was 40 µg/mL. It also gave an MIC (Acinetobacter baumannii) of over 80 µg/mL and an MIC (Klebsiella pneumoniae) of 2.5 µg/mL.
For `O=C(O)C(F)(F)F.c1cc2cc(CCc3cc4ccc(C5=NCCCN5)cc4[nH]3)[nH]c2cc1C1=NCCCN1`, the MIC (Escherichia coli [1]) was 0.31 µg/mL, the MIC (Escherichia coli [2]) was 2.5 µg/mL and the MIC (Pseudomonas aeruginosa [3]) was 10 µg/mL. For the same compound, the MIC (Enterococcus faecalis [4]) was 2.5 µg/mL, the MIC (Staphylococcus aureus [5]) was 0.63 µg/mL and the MIC (Staphylococcus aureus [6]) was 1.25 µg/mL. It also gave an MIC (Enterococcus faecalis [7]) of 5 µg/mL, an MIC (Bacillus anthracis) of 0.63 µg/mL and an MIC (Pseudomonas aeruginosa [8]) of 10 µg/mL. It also gave an MIC (Acinetobacter baumannii) of 80 µg/mL.
Compound `CC(=O)O.c1cc2cc(-c3ccc(-c4cc5ccc(C6=NCCN6)cc5[nH]4)nc3)[nH]c2cc1C1=NCCN1` has an MIC (Escherichia coli [1]) of 0.63 µg/mL, an MIC (Escherichia coli [2]) of 2.5 µg/mL and an MIC (Pseudomonas aeruginosa [3]) of over 80 µg/mL. For the same compound, the MIC (Enterococcus faecalis [4]) was 0.31 µg/mL, the MIC (Staphylococcus aureus [5]) was 0.31 µg/mL and the MIC (Staphylococcus aureus [6]) was 0.31 µg/mL. For the same compound, the MIC (Enterococcus faecalis [7]) was 0.31 µg/mL, the MIC (Bacillus anthracis) was 0.31 µg/mL and the MIC (Pseudomonas aeruginosa [8]) was over 80 µg/mL. It also gave an MIC (Acinetobacter baumannii) of over 80 µg/mL and an MIC (Klebsiella pneumoniae) of 2.5 µg/mL.
In the case of `CCOC(=N)c1ccc2cc(-c3ccc(-c4cc5ccc(C(=N)OCC)cc5[nH]4)cc3)[nH]c2c1.Cl`, the MIC (Pseudomonas aeruginosa [3]) is reported as over 80 µg/mL, the MIC (Enterococcus faecalis [4]) is reported as 10 µg/mL and the MIC (Staphylococcus aureus [5]) is reported as 0.63 µg/mL. For the same compound, the MIC (Staphylococcus aureus [6]) was 5 µg/mL, the MIC (Enterococcus faecalis [7]) was 2.5 µg/mL and the MIC (Bacillus anthracis) was 2.5 µg/mL. The MIC (Pseudomonas aeruginosa [8]) was over 80 µg/mL and the MIC (Klebsiella pneumoniae) was over 80 µg/mL.
Work on `FC1CN=C(c2ccc3cc(-c4ccc(-c5cc6ccc(C7=NCC(F)CN7)cc6[nH]5)cc4)[nH]c3c2)NC1.O=C(O)C(F)(F)F` (stereo not drawn) yielded an MIC (Escherichia coli [1]) of 0.31 µg/mL, an MIC (Escherichia coli [2]) of 0.63 µg/mL and an MIC (Pseudomonas aeruginosa [3]) of 0.31 µg/mL. For the same compound, the MIC (Enterococcus faecalis [4]) was 0.08 µg/mL, the MIC (Staphylococcus aureus [5]) was 0.08 µg/mL and the MIC (Staphylococcus aureus [6]) was 0.16 µg/mL. It also gave an MIC (Enterococcus faecalis [7]) of 0.16 µg/mL, an MIC (Bacillus anthracis) of 0.08 µg/mL and an MIC (Pseudomonas aeruginosa [8]) of 1.25 µg/mL. For the same compound, the MIC (Acinetobacter baumannii) was 40 µg/mL and the MIC (Klebsiella pneumoniae) was 0.31 µg/mL.
In the case of `COC1CN=C(c2ccc3cc(-c4ccc(-c5cc6ccc(C7=NCC(OC)CN7)cc6[nH]5)cc4)[nH]c3c2)NC1.O=C(O)C(F)(F)F` (stereo not drawn), the MIC (Escherichia coli [1]) is reported as 0.31 µg/mL, the MIC (Escherichia coli [2]) is reported as 5 µg/mL and the MIC (Pseudomonas aeruginosa [3]) is reported as 2.5 µg/mL. It also gave an MIC (Enterococcus faecalis [4]) of 0.16 µg/mL, an MIC (Staphylococcus aureus [5]) of 0.16 µg/mL and an MIC (Staphylococcus aureus [6]) of 0.16 µg/mL. The MIC (Enterococcus faecalis [7]) was 0.16 µg/mL, the MIC (Bacillus anthracis) was 0.16 µg/mL and the MIC (Pseudomonas aeruginosa [8]) was 5 µg/mL. The MIC (Acinetobacter baumannii) was over 80 µg/mL and the MIC (Klebsiella pneumoniae) was 0.63 µg/mL.
Compound `CC(=O)O.c1cc2cc(-c3ccc(-c4cc5ccc(C6=NCCCN6)cc5[nH]4)s3)[nH]c2cc1C1=NCCCN1` has an MIC (Escherichia coli [1]) of 0.31 µg/mL, an MIC (Escherichia coli [2]) of 0.63 µg/mL and an MIC (Pseudomonas aeruginosa [3]) of 1.25 µg/mL. It also gave an MIC (Enterococcus faecalis [4]) of 0.16 µg/mL, an MIC (Staphylococcus aureus [5]) of 0.08 µg/mL and an MIC (Staphylococcus aureus [6]) of 0.16 µg/mL. The MIC (Enterococcus faecalis [7]) was 0.16 µg/mL, the MIC (Bacillus anthracis) was 0.16 µg/mL and the MIC (Pseudomonas aeruginosa [8]) was 5 µg/mL. The MIC (Acinetobacter baumannii) was 5 µg/mL and the MIC (Klebsiella pneumoniae) was 0.63 µg/mL.
Work on `CC(=O)O.c1cc2cc(-c3cnc(-c4cc5ccc(C6=NCCCN6)cc5[nH]4)cn3)[nH]c2cc1C1=NCCCN1` yielded an MIC (Escherichia coli [1]) of 0.31 µg/mL, an MIC (Escherichia coli [2]) of 2.5 µg/mL and an MIC (Pseudomonas aeruginosa [3]) of 5 µg/mL. The MIC (Enterococcus faecalis [4]) was 0.31 µg/mL, the MIC (Staphylococcus aureus [5]) was 0.31 µg/mL and the MIC (Staphylococcus aureus [6]) was 0.31 µg/mL. For the same compound, the MIC (Enterococcus faecalis [7]) was 0.31 µg/mL, the MIC (Bacillus anthracis) was 0.16 µg/mL and the MIC (Pseudomonas aeruginosa [8]) was 5 µg/mL. For the same compound, the MIC (Acinetobacter baumannii) was over 80 µg/mL and the MIC (Klebsiella pneumoniae) was 1.25 µg/mL.
With `CC(=O)O.c1cc2cc(-c3ccc(-c4cc5ccc(C6=NCCCN6)cc5[nH]4)nc3)[nH]c2cc1C1=NCCCN1` the MIC (Escherichia coli [1]) was 0.16 µg/mL, the MIC (Escherichia coli [2]) was 0.63 µg/mL and the MIC (Pseudomonas aeruginosa [3]) was 2.5 µg/mL. The MIC (Enterococcus faecalis [4]) was 0.16 µg/mL, the MIC (Staphylococcus aureus [5]) was 0.16 µg/mL and the MIC (Staphylococcus aureus [6]) was 0.16 µg/mL. For the same compound, the MIC (Enterococcus faecalis [7]) was 0.63 µg/mL, the MIC (Bacillus anthracis) was 0.16 µg/mL and the MIC (Pseudomonas aeruginosa [8]) was 2.5 µg/mL. It also gave an MIC (Acinetobacter baumannii) of 20 µg/mL, an MIC (Haemophilus influenzae) of 2.5 µg/mL and an MIC (Klebsiella pneumoniae) of 5 µg/mL.
With `CC1(C)CN=C(c2ccc3cc(-c4ccc(-c5cc6ccc(C7=NCC(C)(C)CN7)cc6[nH]5)cc4)[nH]c3c2)NC1.O=C(O)C(F)(F)F` the MIC (Escherichia coli [1]) was 0.63 µg/mL, the MIC (Escherichia coli [2]) was 0.63 µg/mL and the MIC (Pseudomonas aeruginosa [3]) was 40 µg/mL. It also gave an MIC (Enterococcus faecalis [4]) of 0.63 µg/mL, an MIC (Staphylococcus aureus [5]) of 0.31 µg/mL and an MIC (Staphylococcus aureus [6]) of 0.31 µg/mL. The MIC (Enterococcus faecalis [7]) was 0.31 µg/mL, the MIC (Bacillus anthracis) was 0.31 µg/mL and the MIC (Pseudomonas aeruginosa [8]) was 10 µg/mL. For the same compound, the MIC (Acinetobacter baumannii) was over 80 µg/mL, the MIC (Haemophilus influenzae) was 2.5 µg/mL and the MIC (Klebsiella pneumoniae) was 0.63 µg/mL.

Reference: ChEMBL document CHEMBL3091318, “Potent and broad-spectrum antibacterial activity of indole-based bisamidine antibiotics: synthesis and SAR of novel analogs of MBX 1066 and MBX 1090” (2013)
